High-throughput results deposited in PubChem BioAssay by several laboratories.
In the library only some 3.7% were active in any assay of this set; here they are far more common.
EBV gp42 block – Epstein-Barr virus gp42 inhibitors, primary screen, biochemical, uHTS, fluorescence polarization. Glycoprotein 42 (Epstein-Barr virus (strain AG876)), Q1HVG2. Fluorescence polarization binding assay, mP read-out. inhibition, % (tested at 21.74 µM). 0.42% of 220,000 active; in the data active means inhibition above about 50%
NCF1 inh – p47phox/p22phox peptide binding inhibitors, primary screen, biochemical, uHTS, NADPH oxidase regulatory subunit; fluorescence polarization, 2 h; inhibition, % at 24.7 µM; 0.53% of 220,000 active;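 further: 0% = p47phox with labelled peptide and 100% = labelled peptide alone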
14-3-3 Bad inh – inhibitors of 14-3-3 zeta/Bad binding, primary screen, biochemical, TR-FRET, bovine 14-3-3 zeta; 14-3-3 protein zeta/delta (Bos taurus), P63103; TR-FRET 14-3-3zeta/Dy647-pBad peptide displacement, 1 h; inhibition, % at 21.7 µM; 0.71% of 220,000 active; AID 781, 2007;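 active means inhibition above about 70%, limit read from the data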;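 further: 0% = full 14-3-3 plus peptide FRET controls and 100% = background without 14-3-3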
Target sequence (P63103 whole entry, looked up): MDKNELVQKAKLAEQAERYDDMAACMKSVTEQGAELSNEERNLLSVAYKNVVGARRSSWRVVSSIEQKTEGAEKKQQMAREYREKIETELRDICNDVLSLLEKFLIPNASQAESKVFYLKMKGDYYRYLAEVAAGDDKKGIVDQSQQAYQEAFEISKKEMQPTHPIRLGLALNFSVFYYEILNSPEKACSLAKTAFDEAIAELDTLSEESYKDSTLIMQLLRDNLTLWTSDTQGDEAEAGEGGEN
RBBP9 inhibitor – human RBBP9 inhibitors, primary screen, biochemical, fluorescence polarization, FP-Rh probe, HTS; Serine hydrolase RBBP9 (Homo sapiens), O75884; recombinant RBBP9; inhibition, % at 7.94 µM; 0.2% of 220,000 active;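 active means inhibition above the campaign mean of all tested compounds plus 3 SD, cut at about 14% in these data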;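 further: plate controls were DMSO wells with RBBP9 for no effect and wells lacking RBBP9 protein for full effect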
Target sequence (O75884 whole entry, looked up): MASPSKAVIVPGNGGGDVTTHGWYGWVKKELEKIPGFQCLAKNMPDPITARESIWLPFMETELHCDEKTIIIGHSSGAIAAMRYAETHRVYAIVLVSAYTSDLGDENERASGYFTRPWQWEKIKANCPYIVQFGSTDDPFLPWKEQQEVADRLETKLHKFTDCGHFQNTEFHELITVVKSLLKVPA
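Test system – recombinant human RBBP9 · Input – RBBP9 2.5 µM in dispensing solution, pre-mixing · Medium – Tris buffer pH 8.0, NaCl, Pluronic · Schedule – preincubation 30 min plus labeling 45 min at 25 °C · Measured by – fluorescence polarization · Measure – % inhibition · Controls – DMSO and no-protein wells · Replicates – one well per compound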
eIF4E 4G PPI – eIF4E–eIF4G protein interaction inhibitors, primary screen, biochemical, uHTS, TR-FRET, eIF4GI fragment; AID 782, 2007; 0.37% of 220,000 active; TR-FRET eIF4E-eIF4GI(517-606) binding, 2 h; inhibition, % at 21.7 µM;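 further: 0% = full FRET control wells and 100% = background wells lacking eIF4GI fragment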
WT yeast gro inh – growth inhibition of WT strain, primary screen, mitochondrial fusion inhibitor project, WT and mutant strains, chemical genetic. mitochondrial fusion phenotypic screen. inhibition, % at 10 µM. 2.1% of 190,000 active; in the data active means inhibition above about 58%; tested in S. cerevisiae
Numbers without * were called inactive; ! = not active in a repeat; [ ] = remark or other dose.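 How the source made its calls, unless noted: active means inhibition above about 30% (limit read from the data); inactive means the rest.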

For O=C1c2ccccc2NC(c2c(Cl)cccc2Cl)N1Cc1ccccc1 (configuration not stated) the results were EBV gp42 block -18, NCF1 inh -10, 14-3-3 Bad inh 0, RBBP9 inhibitor 3, eIF4E 4G PPI -2 and WT yeast gro inh -2.
`CN1CCN(CCCN2c3ccccc3Sc3ccc(C(F)(F)F)cc32)CC1` gave EBV gp42 block 2, NCF1 inh 1, 14-3-3 Bad inh 10, RBBP9 inhibitor -5, eIF4E 4G PPI 2 and WT yeast gro inh 93*!.
Screening CCCNC(=O)c1ccc2c(c1)C1C3CCC(C3)C1C(c1ccccc1)N2 (configuration not stated) returned EBV gp42 block -4, NCF1 inh -13, 14-3-3 Bad inh -4, RBBP9 inhibitor -9, eIF4E 4G PPI -12 and WT yeast gro inh 62*.
For O=C(/C=C/c1ccc2c(c1)OCO2)Nc1cccnc1 the results were EBV gp42 block -6, NCF1 inh -4, 14-3-3 Bad inh -6, RBBP9 inhibitor 2, eIF4E 4G PPI 1 and WT yeast gro inh -7.
Screening CCC(c1nnnn1Cc1ccco1)N1CCN(C(=O)c2ccco2)CC1 (configuration not stated) returned EBV gp42 block -4, NCF1 inh -9, 14-3-3 Bad inh 67, RBBP9 inhibitor 0, eIF4E 4G PPI 1 and WT yeast gro inh 4.
For Cc1c(C(=O)Oc2ccc(-c3cnc4ccccc4n3)cc2)cccc1[N+](=O)[O-] the results were EBV gp42 block 3, NCF1 inh 17, 14-3-3 Bad inh 21, RBBP9 inhibitor 0, eIF4E 4G PPI 5 and WT yeast gro inh 3.
CCCc1cc(-c2n[nH]c(=S)n2C(C)c2ccccc2)cs1 (configuration not stated) was read as EBV gp42 block 10, NCF1 inh -1, 14-3-3 Bad inh -7, RBBP9 inhibitor -2, eIF4E 4G PPI -1 and WT yeast gro inh 64*.
For CCOc1ccccc1N1CCN(C/C=C/c2ccc(N(C)C)cc2)CC1 the results were EBV gp42 block -29, NCF1 inh -16, 14-3-3 Bad inh 78*[fluorescence artefact?], RBBP9 inhibitor -8, eIF4E 4G PPI 3 and WT yeast gro inh 15.
`C=CCSc1nc(-c2ccc(OC)cc2)c(C#N)c(=O)n1CC=C` gave EBV gp42 block -7, NCF1 inh -8, 14-3-3 Bad inh -1, RBBP9 inhibitor 5, eIF4E 4G PPI 89* and WT yeast gro inh 18.
COc1ccc(Nc2cc(C)c3ccc(O)cc3n2)cc1 was read as EBV gp42 block -15, NCF1 inh -14, 14-3-3 Bad inh 2, RBBP9 inhibitor -9 and eIF4E 4G PPI 8.
Screening Cc1ccc(-c2csc(NC(=O)CSc3nc4ccccc4c(=O)n3CCCN(C)C)n2)cc1 returned EBV gp42 block 8, NCF1 inh 37*, 14-3-3 Bad inh 68, RBBP9 inhibitor -10, eIF4E 4G PPI 31* and WT yeast gro inh 82*.
Screening N#CC(=C=[N-])c1nc2ccccc2nc1-[n+]1cccc(NC(=O)c2ccccc2)c1 returned EBV gp42 block -9, NCF1 inh 53*, 14-3-3 Bad inh 18, RBBP9 inhibitor -6 and eIF4E 4G PPI 14.
Cc1ccc(/C=C/C(=O)c2ccc(N3CCOCC3)cc2)s1 was read as EBV gp42 block -35, NCF1 inh -40, 14-3-3 Bad inh 0, RBBP9 inhibitor -9, eIF4E 4G PPI 1 and WT yeast gro inh 35.
CCCCCC1CCC(c2n[nH]c(=S)n2C)CC1 (configuration not stated) was read as EBV gp42 block -5, NCF1 inh -2, 14-3-3 Bad inh 2, RBBP9 inhibitor -5, eIF4E 4G PPI -3 and WT yeast gro inh 65*.
O=C(Oc1cccc(C(=S)N2CCCCC2)c1)c1ccccc1 was read as EBV gp42 block 5, NCF1 inh -18, 14-3-3 Bad inh -10, RBBP9 inhibitor -8, eIF4E 4G PPI -7 and WT yeast gro inh 60*.
For CCN(CC)CCCNC(=S)N(Cc1cccnc1)Cc1cc2cc(C)ccc2[nH]c1=O the results were EBV gp42 block -10, NCF1 inh -9, 14-3-3 Bad inh 5, RBBP9 inhibitor -1 and eIF4E 4G PPI 0.
